Assay outcomes as filed in PubChem BioAssay.
Sampled rows, rich in hits. Any-hit rate of the full collection: about 1%.
procasp7 counter: procaspase-7 activators, primary screen, counter-screen for procaspase-3 activator project, biochemical, absorbance, HTS, human. recombinant procaspase-7, Ac-DEVD-pNA absorbance 405 nm; D23A/D198A/D206A triple mutant, cannot self-cleave; scale: DMSO 0, 5 µM enzyme 100. activation, % at 8.5 µM. 330,000 tested, 0.093% active. Caspase-7 (Homo sapiens), P55210;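 active = percent activation above the screen-wide mean plus 3 SD, cut at about 25% in these data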
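System: Procaspase-7 triple mutant (PC-7 D3A); measure: % activation from two-timepoint absorbance difference, scaled to controls; times: 1 h compound preincubation, 2 h substrate cleavage, 25 °C; also added: Ac-DEVD-pNA substrate, 400 µM as added; measured by: Epi-absorbance of released pNA at 405 nm, two timepoints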
LYPLA1 counter: LYPLA1 inhibitors, primary screen, counter-screen for PME1 inhibitor project, biochemical, fluorescence polarization, FP-Rh probe ABPP. inhibition, % at 5.9 µM. Acyl-protein thioesterase 1 (Homo sapiens), O75608. recombinant LYPLA1. 320,000 tested, 0.16% active;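 active = inhibition above the mean of all tested compounds plus 3 SD, set per campaign, cut at about 14% in these data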;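 note: inhibitors block serine hydrolase probe labeling of LYPLA1 so polarization falls; 0% = enzyme with DMSO and 100% = wells lacking LYPLA1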
LYPLA2 counter: LYPLA2 inhibitors, primary screen, counter-screen for PME1 inhibitor project, biochemical, fluorescence polarization, FP-Rh probe ABPP; 320,000 tested, 0.38% active; inhibition, % at 5.9 µM; Acyl-protein thioesterase 2 (Homo sapiens), O95372; recombinant LYPLA2;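 active = inhibition above the screen-wide mean plus 3 SD, limit set per campaign, cut at about 26% in these data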;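 note: 0% = LYPLA2 with DMSO and 100% = wells lacking LYPLA2 enzyme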
Target sequence (O95372 whole entry, looked up): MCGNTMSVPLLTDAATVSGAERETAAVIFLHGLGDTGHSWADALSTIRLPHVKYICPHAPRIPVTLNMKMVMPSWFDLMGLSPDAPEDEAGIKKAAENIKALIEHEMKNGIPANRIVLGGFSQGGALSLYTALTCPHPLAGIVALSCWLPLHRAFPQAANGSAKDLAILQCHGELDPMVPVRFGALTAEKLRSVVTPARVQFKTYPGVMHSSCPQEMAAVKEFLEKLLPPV
PREPL inh: PREPL enzyme inhibitors, primary screen, biochemical, fluorescence polarization; Prolyl endopeptidase-like (Homo sapiens), Q4J6C6; recombinant PREPL, fluorescence polarization activity-based probe; inhibition, % at 5.96 µM; 320,000 tested, 0.68% active; AID 2751, 2010; in the data active = inhibition above about 43%;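 note: 0% = enzyme with DMSO and 100% = wells lacking enzyme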
procasp3 activ: activators of human procaspase-3 D3A mutant, primary screen, biochemical, absorbance, PC-3 D3A mutant, single concentration | 330,000 tested, 0.11% active | recombinant procaspase-3 D3A, Ac-DEVD-pNA absorbance 405 nm | activation, % at 8.5 µM | AID 463141, 2010;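 active = activation above the mean of all tested compounds plus 3 SD, cut at about 21% in these data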;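 note: 0% = DMSO alone and 100% = DMSO wells spiked with extra 5 µM PC-3 D3A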
Target sequence (P42574 whole entry D9A/D28A/D175A): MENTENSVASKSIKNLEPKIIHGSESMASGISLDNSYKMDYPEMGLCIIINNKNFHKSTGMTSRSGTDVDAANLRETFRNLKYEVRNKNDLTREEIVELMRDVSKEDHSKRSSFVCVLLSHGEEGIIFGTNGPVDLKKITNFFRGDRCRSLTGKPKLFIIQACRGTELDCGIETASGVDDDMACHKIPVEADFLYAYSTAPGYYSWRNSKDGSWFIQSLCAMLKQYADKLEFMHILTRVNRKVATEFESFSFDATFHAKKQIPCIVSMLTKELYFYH
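Assay system – Procaspase-3 D3A mutant · Benchmarks – DMSO low control, extra-enzyme high control · Technique – 405 nm absorbance of p-nitroaniline, reads at 0 and 120 min · Doses – 8.5 µM nominal · Measure – % activation between DMSO and enzyme-spiked controls · Also added – Ac-DEVD-pNA chromogenic peptide substrate · Schedule – 1 h compound preincubation, 2 h substrate hydrolysis at 25 °C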
LYPLA2 conf: LYPLA2 inhibitors, retest, confirmation, counter-screen for PME1 inhibitor project, biochemical, fluorescence polarization, FP-Rh probe ABPP | shares compounds with LYPLA2 counter | recombinant LYPLA2 | inhibition, % at 5.9 µM | 1,100 tested, 72% active | AID 2232, 2010;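 active = mean inhibition across replicates above the hit cutoff set in the primary screen, cut at about 26% in these data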;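 note: blocked labeling of the enzyme by serine hydrolase FP-Rh probe lowers polarization; 0% = enzyme with DMSO and 100% = wells lacking LYPLA2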
LYPLA2 ABPP: LYPLA2 inhibitors in proteome, late-stage follow-up, gel-based competitive ABPP, fluorescence, assay provider; 150 tested, 30% active; AID 652029, 2013; inhibition, % at 20 µM; shares compounds with LYPLA2 counter; rhLYPLA2 in mouse brain proteome, gel ABPP FP-Rh;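 active = inhibition of LYPLA2 enzyme probe labeling above about 50%, limit read from the data; inactive = inhibition below that limit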;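 note: loss of FP-Rh probe labeling of the LYPLA2 gel band measured as band density; 0% = DMSO only control band and 100% = blank gel background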
* marks the source's active call; other numbers are inactive results; . = no result given.

SMILES	procasp7 counter	LYPLA1 counter	LYPLA2 counter	PREPL inh	procasp3 activ	LYPLA2 conf	others
O=C(CNC(=O)c1ccco1)NC1CCCCCC1	5	-2	-4	2	0	.
CN(C(=O)c1ccc(NC(=O)Cc2ccc(NC(=O)C3CCCN(C(=O)C4CCC4)C3)cc2)cc1)C1CC1 (stereo not given)	4	4	66*	4	1	61*	LYPLA2 ABPP=41
Cc1ccc2oc(=O)c3cnn(CC(=O)N4CCN(c5ccccc5)CC4)c3c2c1	-5	-2	-1	13	-2	.
Cn1nc(C(=O)NNC(=O)c2ccc(Cl)c(S(N)(=O)=O)c2)c2ccccc2c1=O	-1	3	-2	18	4	.
O=[N+]([O-])c1ccc(Oc2ccc(F)cc2)c2ccncc12	2	1	57*	15	6	54*	LYPLA2 ABPP=12
CC(/C=N/NC(=O)Cn1nnc(N)n1)=C\c1ccc(C(C)C)cc1	-5	-5	62*	8	-7	70*
CCOC(=O)N1CCN(CC(=O)Nc2sccc2C#N)CC1	4	10	45*	8	2	39*
Cn1nccc1C(=O)N1CCN(c2cccc(C(F)(F)F)c2)CC1	-4	-3	2	16	1	.
CCCCCC(=O)Nc1cccc(C2=NOC3(C2)C[C@@H](C(N)=O)N(C(=O)Cc2ccc([N+](=O)[O-])cc2)C3)c1 (stereo not given in full)	8	-3	3	3	0	.
O=C(Nc1ccc(N2CCN(C(=O)c3cccs3)CC2)cc1)c1ccccc1F	-2	5	27*	18	0	15
C#CCOCCOCCOCCNc1nc(N2CCN(C(=O)[C@H](CCC(=O)O)n3cc(C(N)[C@H](C)CC)nn3)CC2)nc(N2CCN(C(=O)[C@H](Cc3cc4ccccc4[nH]3)n3cc(C(N)[C@H](C)CC)nn3)CC2)n1 (stereo not given in full)	0	0	2	9	2	.
O=C(NC(=S)Nc1ccc2oc(=O)ccc2c1)c1ccco1	3	3	2	12	5	.
O=C(c1ccc(Cn2c(=O)[nH]c3ccccc3c2=O)cc1)N1CCN(c2ccc(F)cc2)CC1	9	12	42*	-72	-4	35*
O=C(OCc1ccc([N+](=O)[O-])cc1)c1cc(S(=O)(=O)N2CCCCC2)ccc1N1CCOCC1	11	2	27*	8	-1	33*
COCCCNC(=O)[C@H](Cc1c[nH]c2ccccc12)NC(=O)OCc1ccccc1	0	-2	-4	-2	6	.
O=C(NNc1ccccc1[N+](=O)[O-])Nc1cccc(Cl)c1	4	-1	40*	10	4	46*
COCC(=O)N/N=C\c1ccccc1OC/C=C/c1ccccc1	2	2	50*	12	11	42*
CCN(C(=O)COC(=O)c1ccccc1SCC(=O)N1CCCC1)C1CCS(=O)(=O)C1 (stereo not given)	10	0	5	1	0	.
COc1ccc(-n2nc3cc(N)c(Br)cc3n2)cc1	-1	-1	6	11	0	.
Cc1cccc(Nc2ccc([N+](=O)[O-])cc2C(=O)O)c1	-9	-2	36*	1	5	43*
CC(NCc1ccc(OCc2ccc(Cl)cc2)cc1)C(O)c1ccccc1 (stereo not given)	4	1	39*	34	3	38*
CC1CC(C)CN(C(=O)C2CCN(S(=O)(=O)N3CCC4(CC3)OCCO4)CC2)C1 (stereo not given)	9	3	8	11	1	.
O=C(C[C@@H]1C/C=C\C[C@H](Cc2ccc(F)cc2)C(=O)OC[C@@H](Cc2c[nH]c3ccccc23)NC1=O)NCCO	-2	.	.	32	2	.
